The nature of data set [1]: Inhibition of sialyltransferase in mouse 9464D cells assessed as decrease in lectin binding after 3 days by biotinylated MAL2 lectin and streptavidin-PE based flow cytometry. In kind it is cell-based. The method, boiled down:
(§1)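 Each cell line was incubated 3 days with increasing compound concentrations or equivalent DMSO. Cells were stained with biotinylated MALII (5 µg/ml) in carbo-free blocking buffer with 1 mM CaCl/MgCl for 45-60 min at 4 °C, washed in PBS/1% BSA/0.02% azide, then stained with streptavidin-PE for 20 min at 4 °C. For flow cytometry, MFI was normalized to control as % lectin binding.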
In general terms: In flow cytometry, cells or beads pass a laser one at a time.

Data set [2] has as its system B16-F10. Kind of data set: Effect on total cell surface glycosylation in mouse B16F10 cells assessed as inhibition of biotinylated PHA-L lectin binding at 102.4 uM after 3 days by flow cytometry. The format is cell-based. The conditions noted are these: b16-f10, 72 h. Put shortly:
(§2)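 B16-F10 cells were exposed 3 days to 102.4 µM compound or DMSO. Staining used biotinylated lectins (AAL 5, PNA 5, GSL-I 1, LCA 1, PHA-L 1, PSA 1, SJA 1, WGA 1 µg/ml) in carbo-free blocking buffer with 1 mM CaCl and 1 mM MgCl for 45-60 min at 4 °C, then streptavidin-PE for 20 min at 4 °C. Flow cytometry read-out was MFI, mean ± SEM from two independent experiments.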

Data set [3] deals with B16-F10. Kind of data set: Relative inhibitory potency, ratio of SiaFAc to compound EC50 for inhibition of sialyltransferase in mouse B16-F10 cells. In kind it is cell-based.
Data set [4] relates to B16-F10. Kind of data set: Effect on total cell surface glycosylation in mouse B16F10 cells assessed as inhibition of biotinylated PSA-lectin binding at 102.4 uM after 3 days by flow cytometry. The format is cell-based. The conditions noted are these: b16-f10, 72 h. Put shortly: as §2
Data set [5] concerns B16-F10. Kind of data set: Effect on total cell surface glycosylation in mouse B16F10 cells assessed as inhibition of biotinylated PNA lectin binding at 102.4 uM after 3 days by flow cytometry. The format is cell-based. To be noted: b16-f10, 72 h. The method, boiled down: as §2
Data set [6] deals with B16-F10. Kind of data set: Inhibition of sialyltransferase in mouse B16-F10 cells assessed as recovery time for sialylation at 25.6 uM pretreated for 3 days followed by washing and re-seeding and measured after 6 days by biotinylated MAL2 lectin-based flow cytometry. In kind it is cell-based. Put shortly:
(§3)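 B16-F10 cells were pretreated 3 days with 25.6 or 51.2 µM compound or DMSO, washed, reseeded, and sampled daily for 6 days. They were stained with biotinylated MALII (5 µg/ml, 45-60 min, 4 °C) plus streptavidin-PE. Flow cytometry MFI was normalized to control as % lectin binding.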

Data set [7] is described as follows: Inhibition of sialyltransferase in HEK293 cells assessed as decrease in lectin binding after 3 days by biotinylated MAL2 lectin and streptavidin-PE based flow cytometry. In kind it is cell-based, Homo sapiens. The method, boiled down:
as §1

Data set [8] is described as follows: Inhibition of sialyltransferase in mouse B16F10 cells assessed as decrease in lectin binding after 3 days by biotinylated MAL2 lectin and streptavidin-PE based flow cytometry. In kind it is cell-based. Put shortly: as §1
The nature of data set [9]: Inhibition of sialyltransferase in human THP1 cells assessed as decrease in lectin binding after 3 days by biotinylated MAL2 lectin and streptavidin-PE based flow cytometry. The format is cell-based. The method, boiled down:
as §1

The test system of data set [10] is B16-F10. Kind of data set: Effect on total cell surface glycosylation in mouse B16F10 cells assessed as inhibition of biotinylated SJA-lectin binding at 102.4 uM after 3 days by flow cytometry. The format is cell-based. To be noted: b16-f10, 72 h. Put shortly: as §2
For data set [11], the system named is B16-F10. Kind of data set: Cytotoxicity against mouse B16F10 cells assessed as reduction in metabolic activity at <51.2 uM after 3 days by MTT assay. In kind it is ADME, cell-based. To be noted: b16-f10, 72 h. For orientation: Tetrazolium dyes change colour on reduction, which living cells bring about.
Data set [12] relates to B16-F10. Kind of data set: Effect on total cell surface glycosylation in mouse B16F10 cells assessed as inhibition of biotinylated WGA-lectin binding at 102.4 uM after 3 days by flow cytometry. To be noted: b16-f10, 72 h. The format is cell-based. The method, boiled down: as §2
Data set [13] deals with B16-F10. Kind of data set: Effect on total cell surface glycosylation in mouse B16F10 cells assessed as inhibition of biotinylated LCA-lectin binding at 102.4 uM after 3 days by flow cytometry. In kind it is cell-based. The conditions noted are these: b16-f10, 72 h. Put shortly:
as §2

The test system of data set [14] is B16-F10. Kind of data set: Effect on total cell surface glycosylation in mouse B16F10 cells assessed as inhibition of biotinylated AAL-lectin binding at 102.4 uM after 3 days by flow cytometry. The format is cell-based. To be noted: b16-f10, 72 h. Put shortly:
as §2

The nature of data set [15]: Inhibition of sialyltransferase in mouse EL4 cells assessed as decrease in lectin binding after 3 days by biotinylated MAL2 lectin and streptavidin-PE based flow cytometry. The format is cell-based. The method, boiled down:
as §1

Data set [16] relates to B16-F10. Kind of data set: Effect on total cell surface glycosylation in mouse B16F10 cells assessed as inhibition of biotinylated GSL1-lectin binding at 102.4 uM after 3 days by flow cytometry. In kind it is cell-based. To be noted: b16-f10, 72 h. Put shortly:
as §2

Data set [17] in a line: Inhibition of sialyltransferase in human HeLa cells assessed as decrease in lectin binding after 3 days by biotinylated MAL2 lectin and streptavidin-PE based flow cytometry. In kind it is cell-based. The method, boiled down: as §1
The subject of data set [18] is B16-F10. Kind of data set: Cytotoxicity against mouse B16F10 cells assessed as reduction in metabolic activity at 204.8 uM after 3 days by MTT assay. The format is ADME, cell-based. To be noted: b16-f10, 72 h.
Data set [19] relates to B16-F10. Kind of data set: Inhibition of sialyltransferase in mouse B16-F10 cells assessed as recovery time for sialylation at 51.2 uM pretreated for 3 days followed by washing and re-seeding and measured after 6 days by biotinylated MAL2 lectin-based flow cytometry. In kind it is cell-based. The method, boiled down: as §3

Each structure is given as a SMILES string. Active and inactive are the calls of the source. No cut-off for these calls is given here.

Experimental findings from ChEMBL document CHEMBL4330094, “Potent Metabolic Sialylation Inhibitors Based on C-5-Modified Fluorinated Sialic Acids” (J Med Chem, 2019) are described below.

As for `COC(=O)C1(OC(C)=O)O[C@@H]([C@H](OC(C)=O)[C@@H](COC(C)=O)OC(C)=O)[C@H](NC(=O)COC(C)=O)[C@@H](OC(C)=O)[C@H]1F` (some centres undefined), the EC50 (commonly the concentration needed to bring the measured effect to its halfway point) in [1] was greater than 102 µM; in data set [7], 53.6 µM; in data set [8], 4.98 µM; in [9], 4.24 µM; in data set [15], greater than 102 µM; in data set [17], 16.6 µM. For the same compound, the Activity entry in [2], in [4], in data set [5], in data set [10], in data set [11] and in data set [12] was “Non-Toxic” throughout. The Activity result in data set [13], in data set [14], in [16] and in [18] was “Non-Toxic” each time. Moreover, the Ratio EC50 in data set [3] was determined as 5. Moreover, the sialylation recovery time result in data set [6] is “Active”. Besides, in data set [19], the TIME is 48 to 72 h.
On to `COCCOC(=O)N[C@H]1[C@H]([C@H](OC(C)=O)[C@@H](COC(C)=O)OC(C)=O)OC(OC(C)=O)(C(=O)OC)[C@H](F)[C@@H]1OC(C)=O` (some centres undefined), for which the Ratio EC50 in data set [3] was 1. The figures for the concentration giving a half-maximal response (EC50) in data set [8] and in data set [15] were 25.5 µM and no less than 50 µM, respectively.
Regarding `COC(=O)C1(OC(C)=O)O[C@@H]([C@H](OC(C)=O)[C@@H](COC(C)=O)OC(C)=O)[C@H](NC(=O)CN=[N+]=[N-])[C@@H](OC(C)=O)[C@H]1F` (some centres undefined), the EC50 is greater than 102 µM in data set [1]; 45.6 µM in data set [7]; 19.9 µM in data set [8]; 10.9 µM in data set [9]; greater than 102 µM in data set [15]; 80.6 µM in [17]. For the same compound, the Activity entry in data set [2], in data set [4], in data set [5], in [10], in data set [11] and in data set [12] was “Non-Toxic” in each case. Further, the Activity entry in data set [13], in data set [14], in data set [16] and in data set [18] was “Non-Toxic” each time. In data set [3], the Ratio EC50 stood at 1. The sialylation recovery time entry in data set [6] is “Active”. The TIME in data set [19] is 48 to 72 h.
`COC(=O)C1(OC(C)=O)O[C@@H]([C@H](OC(C)=O)[C@@H](COC(C)=O)OC(C)=O)[C@H](NC(=O)C(F)(F)F)[C@@H](OC(C)=O)[C@H]1F` (some centres undefined): the concentration for a half-maximal effect (EC50) in [1] is 46.5 µM; in [7], 42.8 µM; in [8], 14.3 µM; in [9] it was 3.3 µM; in data set [15], greater than 102 µM; in [17], 25.5 µM. Moreover, the Activity entry in data set [2], in [4], in data set [5], in data set [10], in [11] and in data set [12] was “Non-Toxic” each time. For the same compound, the Activity entry in data set [13], in data set [14], in data set [16] and in data set [18] was “Non-Toxic” in each case. The Ratio EC50 in [3] turned out to be 2. Besides, in [6], the sialylation recovery time result was “Active”. In addition, the TIME in data set [19] was 48 to 72 h.
Take `CCCCOC(=O)N[C@H]1[C@H]([C@H](OC(C)=O)[C@@H](COC(C)=O)OC(C)=O)OC(OC(C)=O)(C(=O)OC)[C@H](F)[C@@H]1OC(C)=O` (some centres undefined): the Ratio EC50 in data set [3] came to 4. The concentration giving a half-maximal response (EC50) in data set [8] stood at 7.45 µM.
With `COC(=O)C1(OC(C)=O)O[C@@H]([C@H](OC(C)=O)[C@@H](COC(C)=O)OC(C)=O)[C@H](NC(=O)OCCF)[C@@H](OC(C)=O)[C@H]1F` (some centres undefined), the Ratio EC50 in data set [3] stood at 21. Also, the EC50 in data set [8] was found to be 1.25 µM.
`COC(=O)C1(OC(C)=O)O[C@@H]([C@H](OC(C)=O)[C@@H](COC(C)=O)OC(C)=O)[C@H](NC(=O)CCl)[C@@H](OC(C)=O)[C@H]1F` (some centres undefined): the Ratio EC50 in [3] stood at 1. For the same compound, the EC50 in [8] was 18 µM. In data set [19], the TIME lay in the range of 48 to 72 h.
As to `COC(=O)C1(OC(C)=O)O[C@@H]([C@H](OC(C)=O)[C@@H](COC(C)=O)OC(C)=O)[C@H](NC(=O)OCc2ccccc2)[C@@H](OC(C)=O)[C@H]1F` (some centres undefined), the Ratio EC50 in data set [3] turned out to be 2. For the same compound, the EC50 in data set [8] amounted to 14.5 µM.
On to `COC(=O)C1(OC(C)=O)O[C@@H]([C@H](OC(C)=O)[C@@H](COC(C)=O)OC(C)=O)[C@H](NC(=O)OCC(Cl)(Cl)Cl)[C@@H](OC(C)=O)[C@H]1F` (some centres undefined), for which the Ratio EC50 in data set [3] came out at 7. In addition, in [8], the EC50 was determined as 3.83 µM.
`COC(=O)C1(OC(C)=O)O[C@@H]([C@H](OC(C)=O)[C@@H](COC(C)=O)OC(C)=O)[C@H](NC(=O)OCC(C)C)[C@@H](OC(C)=O)[C@H]1F` (some centres undefined): the EC50 amounted to 24.4 µM in [1]; 11.4 µM in data set [7]; 3.33 µM in data set [8]; 0.5 µM in [9]; 51.8 µM in [15]; 5.15 µM in [17]. Besides, the Activity result in data set [2], in data set [4], in data set [5], in data set [10], in [11] and in [12] was “Non-Toxic” in each case. Moreover, the Activity entry in [13], in data set [14], in data set [16] and in data set [18] was “Non-Toxic” each time. For the same compound, the Ratio EC50 in [3] is 8. The sialylation recovery time result in data set [6] is “Active”. In addition, the TIME in data set [19] lay in the range of 120 to 144 h.
Turning to `COC(=O)C1(OC(C)=O)O[C@@H]([C@H](OC(C)=O)[C@@H](COC(C)=O)OC(C)=O)[C@H](NC(=O)OC(C)(C)C)[C@@H](OC(C)=O)[C@H]1F` (some centres undefined), the EC50 amounted to 36.5 µM in data set [1]; 10.4 µM in [7]; 3.48 µM in data set [8]; 1.28 µM in data set [9]; 54.6 µM in [15]; 12.8 µM in [17]. Further, the Activity result in data set [2], in [4], in data set [5], in data set [10], in data set [11] and in [12] was “Non-Toxic” in each case. Moreover, the Activity entry in data set [13], in data set [14], in [16] and in data set [18] was “Non-Toxic” each time. In data set [3], the Ratio EC50 amounted to 8. Besides, the sialylation recovery time entry in [6] was “Active”. For the same compound, the TIME in data set [19] fell in the range of 120 to 144 h.
